Only some compounds are listed: those with a hit (about 2.3% of all), similar ones and a draw of the others.
Autophagy HCS: autophagy modulation, high-content screen; MEF GFP-LC3 puncta imaging; test concentration mostly 10 µM; calls only at 10 µM (by protocol); actives 0.98% (n = 190,000);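 active = percentage of spot-positive cells more than 3 SD above its plate mean, without a fluorescence outlier flag or 80% toxicity; inconclusive = no clear call, values can overlap the other calls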
Dynein cargo inh: blocks dynein driven cargo transport along microtubules. 3617.4 mouse cells, GR-EGFP nuclear translocation imaging; test concentration mostly 20 µM; stimulated with dexamethasone, 1 µM; active compounds read low. z-score, hits read low. actives 0.47% (n = 220,000);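 active = plate z-score of nuclear minus cytoplasmic receptor signal below a set negative limit, without overly bright fluorescence or cell loss, cut at about -3.5 in these data, passing the limit was not always enough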;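 also: z-score of nuclear minus cytoplasmic ring GR-EGFP intensity difference per well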
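Buffer or medium: tetracycline-free induction medium containing charcoal-stripped FBS / Reagent: dexamethasone agonist, 1.0 µM final, for 30 min / Technique: automated 10x imaging of fixed Hoechst-stained cells / Times: induction 48 h, compound 1 h, agonist 30 min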
MT stabilizer: microtubule stabilizers in HeLa cells. HeLa tubulin immunostaining HCS, 24 h; share of cells brighter than vehicle mean+2SD. % tubulin-high responders, % at 10 µM. actives 0.83% (n = 200,000). AID 2205;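 active = plate Z-score above 3 for both tubulin-high and condensed-nucleus cell shares, with cell loss under 80%, at 10 µM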;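 also: anti alpha tubulin signal scored within the nucleus-defined area of each cell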
Ins promoter up: MIN6 insulin promoter up-regulation | MIN6 insulin promoter-GFP reporter, high-content imaging; active compounds read high | z-score at 5 µM | actives 0.3% (n = 190,000) | AID 1625;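 active = z-score above 3 at 5 µM with at least 500 cells counted in the well; inconclusive = wells under 500 cells, flagged as cytotoxic or low count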
b-catenin transl: beta-catenin nuclear translocation modulation | actives 0.3% (n = 190,000) | AID 1665 | HeLa beta-catenin nuclear translocation, immunofluorescence imaging | nuclear translocation activity, % at 5 µM;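 active = nuclear translocation activity above 50% at 5 µM, with a well cell count of 50 or more; inconclusive = wells under 50 cells across six images, flagged as toxic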;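 also: per-cell ratio of nuclear to cytoplasmic median beta-catenin stain intensity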
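System: HeLa cells, endogenous beta-catenin; compound dosing: 5 µM primary single dose, 0.1% DMSO, 0.02–20 µM confirmation series; incubation: 24 h compound exposure at 37°C, 5% CO2; signal: beta-catenin immunofluorescence imaging with DAPI; evaluation: % activation, nuclear-to-cytoplasmic median beta-catenin signal ratio per cell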
Each line names hits and unclear results; the compound was inactive in the other large screens.

CCc1n[nH]c(=S)n1/N=C/c1cc(OC)cc([N+](=O)[O-])c1O	none
Cc1ccc(N2C(=O)c3cccc4c([N+](=O)[O-])ccc(c34)C2=O)c2cccnc12	b-catenin transl 51.7 (no result: Autophagy HCS, MT stabilizer)
FC(F)(F)c1cc(-c2ccco2)nc(NCc2cccnc2)n1	b-catenin transl 61
COC(=O)/C(=C1/Oc2cc(C)oc(=O)c2S1)C(F)(F)F	Autophagy HCS active
CCN(CC)c1ccc(/C=N/NC(=O)c2ccccn2)cc1	none (no result: Autophagy HCS, MT stabilizer, Ins promoter up)
COc1ccc2nc(SCC(=O)Nc3c(C)cccc3C)[nH]c2c1	Ins promoter up 3.26
O=C(/C=C/c1cccc([N+](=O)[O-])c1)Nc1ccc(Cl)cn1	MT stabilizer 10
C=CCc1cc(Cl)ccc1OCCOCCNC(C)(C)C	Autophagy HCS active
Cc1cccc(N(CC(=O)O)CC(=O)O)c1	none (no result: b-catenin transl)
N#CC1=C(SCC(=O)c2ccccc2)NC2=C(C(=O)CCC2)C1c1ccco1 (centres undefined)	b-catenin transl 171.4
COc1cccc(NC(=O)CSC2=C(C#N)C(c3ccco3)C3=C(CCCC3=O)N2)c1 (centres undefined)	Autophagy HCS active
COCCCN=C1NN=C(c2cc(C)n(Cc3ccco3)c2C)CS1	MT stabilizer 14.4 (no result: b-catenin transl)
CCOC(=O)N1CCN(c2ncnc3c2[nH]c2ccc(OC)cc23)CC1	none
CCCCCCCCCCCCCCCC[n+]1cccc2ccccc21	Dynein cargo inh -5.2, Ins promoter up inconclusive
COc1cc2[nH]c3c(N4CCN(c5ccccn5)CC4)ncnc3c2cc1OC	Autophagy HCS active
c1ccc2c(CNCCN3CCOCC3)cccc2c1	Autophagy HCS active
Cc1cc(C(=O)N/N=C/c2ccc(C)o2)c2ccccc2n1	MT stabilizer 15
CCNc1ccc2noc3c2c1C(=O)c1ccccc1-3	none (no result: Ins promoter up)
Cc1ccc2c(c1)NC(=O)C(CC(=O)NCCCN1CCN(c3cc(C)ccc3C)CC1)O2 (centres undefined)	Autophagy HCS active (no result: b-catenin transl)
Clc1ccccc1-c1nc2ccccc2c2nc3ccccc3n12	Autophagy HCS active
COc1ccc(CCn2c(-n3nc(C)cc3C)nc3c2c(=O)[nH]c(=O)n3C)cc1	Autophagy HCS active (no result: Ins promoter up, b-catenin transl)
O=C1CN(C(=O)COc2ncnc3ccccc23)c2ccccc2N1	Ins promoter up 4 (no result: b-catenin transl)
O=C(Cc1ccccc1)N/N=C/c1ccc(-c2ccc([N+](=O)[O-])cc2)o1	Autophagy HCS active
CN(C)/C=C/C(=O)c1ccccc1	none (no result: Autophagy HCS, MT stabilizer, Ins promoter up)
COC(=O)/C(=C/c1cccnc1)NC(=O)c1ccccc1	none
C=CCn1cc(C(=O)OCC)c(=O)c2ccc(F)cc21	none
CCOc1cc(-c2c(C#N)c(N)nc3c2CCCC3C)ccc1O (centres undefined)	MT stabilizer 23 (no result: b-catenin transl)
COc1cc2c(cc1OC)CN(CC(=O)NC(=O)NC1CCCCC1)CC2	none
CN1CCN(c2ccc([N+](=O)[O-])cc2C(=O)c2ccc(Br)cc2)CC1	MT stabilizer 19.5, b-catenin transl 63.6
CCN(CC)c1ccc(/C=N/NC(=O)c2cnccn2)cc1	MT stabilizer 23
COc1ccc(NCC(=O)n2c(C)c(C)c3ccccc32)cc1	MT stabilizer 20.0
CCOc1cc(-c2cc(-c3ccc(C)cc3)nc(N)c2C#N)ccc1O	Autophagy HCS active, MT stabilizer 49, b-catenin transl 69
COc1ccc2c(C=O)cn(C)c2c1	Autophagy HCS active
O=C(Cn1cnc2sc(-c3ccccc3)cc2c1=O)NCc1ccccc1	Autophagy HCS active, MT stabilizer 36 (no result: b-catenin transl)
O=C(COc1cccnc1[N+](=O)[O-])NCc1ccco1	none (no result: Ins promoter up)
N=c1c(-c2nc3ccccc3[nH]2)cc(C(=O)c2cccs2)nn1-c1ccc(Cl)cc1	Autophagy HCS active (no result: Ins promoter up, b-catenin transl)
CC(=O)Nc1ccc(C(=O)OCC(=O)NCc2ccc(Cl)cc2)cc1	MT stabilizer 32, b-catenin transl 50
COc1ccc(C2=NOC(C(=O)NCc3ccc(F)cc3)C2)cc1OC (centres undefined)	MT stabilizer 13.9, b-catenin transl 56.2
O=c1[nH]c(-c2ccccc2F)nc2c1sc(=S)n2Cc1ccccc1	Autophagy HCS active
N=c1sccn1CC(=O)Nc1ccc(SC(F)F)cc1	Autophagy HCS active
O=C(NC1(C(F)(F)F)NC(=O)N(c2ccc(F)c(Cl)c2)C1=O)c1ccncc1 (centres undefined)	Ins promoter up 4.5
O=C(CN1CCCCC1)Nc1cccc(Oc2ccccc2)c1	none (no result: b-catenin transl)
CCOCCCNC(=O)CNC(=S)N(Cc1ccc(C)cc1)Cc1ccco1	none
CCN(CC)c1ccc(N=Cc2ccccc2[N+](=O)[O-])cc1	none (no result: b-catenin transl)
Cc1ccccc1NNC(=O)C(=O)NNc1ccccc1C	none (no result: Autophagy HCS, MT stabilizer)
COC(=O)c1ccc(CSc2nc(-c3ccc(OC)cc3)nc3c2c(=O)n(C)c(=O)n3C)o1	Autophagy HCS active (no result: Ins promoter up, b-catenin transl)
CCOc1ccc(/C=C2\SC(=O)N(CCNC(=O)C3COc4ccccc4O3)C2=O)cc1OC (centres undefined)	none
COc1cc(/C=N/NC(=O)c2nc(-c3ccccc3)n(-c3ccccc3)n2)ccc1O	none
FC(F)(F)c1cc(-c2cccs2)nc2ncnn12	none (no result: Ins promoter up)
CCOC(=O)C1=c2/c(=C/c3ccncc3)c(N)c(C(=O)OC)n2C(=O)C(c2ccncc2)S1 (centres undefined)	none
CCOc1ccc(N2C(=O)CC(Sc3nnnn3-c3ccccc3)C2=O)cc1 (centres undefined)	Autophagy HCS active
CCOC(=O)c1cc2occc2n1Cc1c(F)cccc1Cl	none
Nc1cccc(-n2cccc2)c1	none
CCOC(=O)c1c(C)c(C(=O)Nc2cc(OC)ccc2OC)c(C)n1CC	MT stabilizer 25
CCOC(=O)/C(C#N)=C/c1cc2ccccc2nc1Cl	none (no result: Ins promoter up, b-catenin transl)
CCOc1cc(C)c(C(C)C)cc1S(=O)(=O)n1cnc(C)c1	MT stabilizer 18
COc1ccc(Nc2nc(-c3sc(N)nc3C)cs2)cc1	none
C=CCn1c(SCC#N)nnc1-c1ccc2ncccc2c1	none (no result: Autophagy HCS, MT stabilizer)
COC(=O)c1cc2occc2n1Cc1c(F)cccc1Cl	Ins promoter up 3.1
CCN(c1ccccc1)S(=O)(=O)c1ccc(Cl)c(NC(=O)CSc2nnc(C)s2)c1	none
Cc1ccc(OCCC(=O)O)cc1	none (no result: Autophagy HCS, MT stabilizer)
COc1ccc(Nc2cc(C)nc(NCc3ccccc3)n2)cc1	none (no result: Autophagy HCS, MT stabilizer)
O=C(Cn1cnc2sc(-c3ccccc3)cc2c1=O)NCc1ccco1	MT stabilizer 27
Cc1ccc(OCc2n[nH]c(=S)n2C2CCCCC2)cc1	none

Screening results deposited in PubChem BioAssay by several laboratories.
